Source: ChEMBL document CHEMBL3352362, “Discovery of a novel, first-in-class, orally bioavailable azaindole inhibitor (VX-787) of influenza PB2” (J Med Chem, 2014)
pEC50, pKd: −log10 of the molar value.

Legend:
[1] = tested on: Influenza A virus; assay: Antiviral activity against Influenza A virus (A/Puerto Rico/8/1934(H1N1)) infected in MDCK cells assessed as cell protection after 72 hrs by cytopathic effect assay; format: functional, organism-based
In short: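 MDCK cells incubated with test compound and influenza A virus for 72 h (3-day CPE format). Cell viability read by an ATP end point. EC50 is the concentration giving 50% cell protection; mean of N = 3 or greater.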

[2] = biological target: Polymerase basic protein 2 (Influenza A virus (strain A/Puerto Rico/8/1934 H1N1), UniProt P03428); assay: Binding affinity to influenza A virus (A/Puerto Rico/8/1934(H1N1)) PB2 by competition binding fluorescence polarization (FP) assay
Polymerase basic protein 2, sequence (P03428 whole entry, the tested form may be a part): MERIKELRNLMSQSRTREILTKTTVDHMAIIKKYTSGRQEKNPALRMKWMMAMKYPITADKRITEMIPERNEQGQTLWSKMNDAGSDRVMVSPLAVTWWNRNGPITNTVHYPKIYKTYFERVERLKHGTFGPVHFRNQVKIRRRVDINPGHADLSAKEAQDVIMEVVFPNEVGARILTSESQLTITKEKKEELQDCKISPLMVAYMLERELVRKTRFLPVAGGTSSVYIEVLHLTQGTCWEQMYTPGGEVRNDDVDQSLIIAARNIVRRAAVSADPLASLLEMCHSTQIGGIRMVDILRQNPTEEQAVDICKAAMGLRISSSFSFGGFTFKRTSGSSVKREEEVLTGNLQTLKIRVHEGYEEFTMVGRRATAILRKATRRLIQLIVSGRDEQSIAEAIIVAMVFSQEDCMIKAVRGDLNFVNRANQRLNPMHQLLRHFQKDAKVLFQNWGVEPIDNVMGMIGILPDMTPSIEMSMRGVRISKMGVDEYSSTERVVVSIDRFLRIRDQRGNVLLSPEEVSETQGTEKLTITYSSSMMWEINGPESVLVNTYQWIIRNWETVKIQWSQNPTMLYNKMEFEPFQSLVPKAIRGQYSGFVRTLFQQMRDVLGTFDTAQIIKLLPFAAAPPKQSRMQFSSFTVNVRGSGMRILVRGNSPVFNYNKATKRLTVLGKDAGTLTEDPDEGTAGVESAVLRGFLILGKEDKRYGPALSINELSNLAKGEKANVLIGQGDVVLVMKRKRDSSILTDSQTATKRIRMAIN
In short: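 Fluorescence polarization competition binding assay measuring affinity for the cap-binding domain of the PB2 subunit.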

[3] = tested on: Influenza A virus; assay: Antiviral activity against Influenza A virus (A/Puerto Rico/8/1934(H1N1)) infected in cells assessed as reduction in multiplication of virus-specific RNA molecules using branched-chain DNA; format: functional
In short: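 Viral RNA replication in infected cells quantified by the bDNA QuantiGene method with strand-specific probes for positive- or negative-strand RNA. EC90 is the compound concentration giving viral RNA levels equal to 10% of control wells.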

[4] = Half life in rat at 3 mg/kg, iv; format: ADME, organism-based; parameters: dose 3 mg/kg, route intravenous; conditions: in vivo
[5] = Clearance in rat at 3 mg/kg, iv; format: ADME, organism-based; parameters: dose 3 mg/kg, route intravenous; conditions: in vivo
[6] = AUC in mouse at 30 mg/kg; format: ADME, organism-based; parameters: dose 30 mg/kg; conditions: plasma
[7] = Cmax in rat at 3 mg/kg, po; format: ADME, organism-based; parameters: dose 3 mg/kg, route oral; conditions: in vivo
[8] = Oral bioavailability in rat at 3 mg/kg; format: ADME, organism-based; conditions: in vivo
[9] = Cmax in mouse at 30 mg/kg; format: ADME, organism-based; parameters: dose 30 mg/kg; conditions: in vivo
[10] = AUC in rat at 3 mg/kg, po; format: ADME, organism-based; parameters: dose 3 mg/kg, route oral; conditions: plasma

`O=C(NC1CCOCC1)N[C@@H]1CCC[C@H](Nc2nc(-c3c[nH]c4ncc(F)cc34)ncc2F)C1` gave a pEC50 [1] of 7.22, a pKd [2] of 6.40 and an EC90 [3] of 160 nM.

Compound `O=C(CN1CCOCC1)N[C@@H]1CCC[C@H](Nc2nc(-c3c[nH]c4ncc(Cl)cc34)ncc2F)C1` has a pEC50 [1] of 7.00, a pKd [2] of 6.70 and an EC90 [3] of 380 nM.

Work on `CCc1cnc2[nH]cc(-c3ncc(F)c(N[C@H]4CCC[C@@H](NC(=O)N5CCOCC5)C4)n3)c2c1` yielded a pEC50 [1] of 7.60 and an EC90 [3] of 260 nM.

Compound `CS(=O)(=O)N1CCCC[C@@H]1CNc1nc(-c2c[nH]c3ncc(Cl)cc23)ncc1F` has a pEC50 [1] of 6.18, a pKd [2] of 7.00 and an EC90 [3] of 540 nM. For the same compound, the half-life [4] was 0.4 h and the clearance [5] was 152 mL/min/kg.

`N[C@H]1CCCC[C@@H]1Nc1nc(-c2c[nH]c3ncc(Cl)cc23)ncc1F` gave a pEC50 [1] of 6.21, a pKd [2] of 7.05 and an EC90 [3] of 2480 nM.

With `COCC(=O)N[C@@H]1CCC[C@H](Nc2nc(-c3c[nH]c4ncc(F)cc34)ncc2F)C1` the pEC50 [1] was 7.35, the pKd [2] was 6.70 and the EC90 [3] was 90 nM.

Work on `C[C@]1(C(=O)O)CCCC[C@@H]1Nc1nc(-c2c[nH]c3ncc(F)cc23)ncc1F` yielded a pEC50 [1] of 7.74, a pKd [2] greater than 8.70 and an EC90 [3] of 140 nM.

`Fc1cnc(-c2c[nH]c3ncc(Cl)cc23)nc1NC1CCCCC1` gave a pEC50 [1] of 5.79, a pKd [2] of 6.52 and an EC90 [3] of 2370 nM.

Work on `O=C(O)[C@H]1C2CCC(CC2)[C@@H]1Nc1nc(-c2c[nH]c3ncc(Cl)cc23)ncc1F` yielded a pEC50 [1] of 9.00, an AUC [6] of 10000 ng·h/mL and a Cmax [7] of 30 ng/mL. For the same compound, the pKd [2] was greater than 8.30, the bioavailability [8] was 24% and the Cmax [9] was 3700 ng/mL. The EC90 [3] was 1 nM, the half-life [4] was 3.9 h and the clearance [5] was 32 mL/min/kg. It also gave an AUC [10] of 300 ng·h/mL.

With `O=C(N[C@@H]1CCC[C@H](Nc2nc(-c3c[nH]c4ncc(C(F)(F)F)cc34)ncc2F)C1)N1CCOCC1` the pEC50 [1] was 8.52, the EC90 [3] was 3 nM and the clearance [5] was 81 mL/min/kg.

For `CC(=O)N1CCC[C@H](CNc2nc(-c3c[nH]c4ncc(Cl)cc34)ncc2F)C1`, the pEC50 [1] was 6.40, the pKd [2] was 6.52 and the EC90 [3] was 540 nM.

`C[C@]1(C(=O)O)CCCC[C@@H]1Nc1nc(-c2c[nH]c3ncc(Cl)cc23)ncc1F` (racemic) showed a pEC50 [1] of 7.96, an AUC [6] of 2400 ng·h/mL and a Cmax [7] of 200 ng/mL. It also gave a pKd [2] greater than 8.70, a bioavailability [8] of 82% and a Cmax [9] of 1300 ng/mL. The EC90 [3] was 59 nM, the half-life [4] was 3.2 h and the clearance [5] was 24 mL/min/kg. It also gave an AUC [10] of 2200 ng·h/mL.

With `Cc1cnc2[nH]cc(-c3ncc(F)c(N[C@H]4CCC[C@@H](NC(=O)N5CCOCC5)C4)n3)c2c1` the pEC50 [1] was 8.00, the EC90 [3] was 13 nM and the clearance [5] was 78 mL/min/kg.

`O=C(O)[C@H]1[C@H]2CC[C@H](C2)[C@@H]1Nc1nc(-c2c[nH]c3ncc(Cl)cc23)ncc1F` (racemic) showed a pEC50 [1] greater than 8.70, a pKd [2] greater than 8.70 and an EC90 [3] of 6 nM.

Compound `COCC[C@]1(C(=O)O)CCCC[C@@H]1Nc1nc(-c2c[nH]c3ncc(Cl)cc23)ncc1F` (racemic) has a pEC50 [1] of 7.74, a pKd [2] of 8.05 and an EC90 [3] of 90 nM.

Compound `COc1cnc2[nH]cc(-c3ncc(F)c(N[C@H]4CCC[C@@H](NC(=O)N5CCOCC5)C4)n3)c2c1` has a pEC50 [1] of 7.02 and an EC90 [3] of 170 nM.

Work on `Cn1cncc1C(=O)N[C@@H]1CCC[C@H](Nc2nc(-c3c[nH]c4ncc(F)cc34)ncc2F)C1` yielded a pEC50 [1] of 8.70, an AUC [6] of 19000 ng·h/mL and a Cmax [7] of 600 ng/mL. For the same compound, the pKd [2] was 7.05, the bioavailability [8] was 100% and the Cmax [9] was 13000 ng/mL. It also gave an EC90 [3] of 5 nM, a half-life [4] of 2 h and a clearance [5] of 22 mL/min/kg. The AUC [10] was 3700 ng·h/mL.

In the case of `CN(C)C(=O)N[C@@H]1CCC[C@H](Nc2nc(-c3c[nH]c4ncc(F)cc34)ncc2F)C1`, the pEC50 [1] was 8.70, the pKd [2] was 6.40 and the EC90 [3] was 6 nM.

Compound `COCCC(=O)N1CCC[C@H](Nc2nc(-c3c[nH]c4ncc(Cl)cc34)ncc2F)C1` has a pEC50 [1] of 7.89, a pKd [2] of 7.00 and an EC90 [3] of 320 nM. It also gave a half-life [4] of 0.7 h and a clearance [5] of 88 mL/min/kg.

For `N[C@@H]1CCCC[C@H]1Nc1nc(-c2c[nH]c3ncc(Cl)cc23)ncc1F`, the pEC50 [1] was less than 4.70 and the pKd [2] was 5.31.

`O=C(O)[C@H]1CCCC[C@@H]1Nc1nc(-c2c[nH]c3ncc(Cl)cc23)ncc1F` (racemic) showed a pEC50 [1] of 6.87, a Cmax [7] of 30 ng/mL and a pKd [2] greater than 8.70. For the same compound, the bioavailability [8] was 7%, the EC90 [3] was 187 nM and the half-life [4] was 1 h. The clearance [5] was 16 mL/min/kg and the AUC [10] was 200 ng·h/mL.

Compound `O=C(N[C@@H]1CCC[C@H](Nc2nc(-c3c[nH]c4ncccc34)ncc2F)C1)N1CCOCC1` has a pEC50 [1] of 7.01 and an EC90 [3] of 200 nM.

Compound `O=C(N[C@@H]1CCC[C@H](Nc2nc(-c3c[nH]c4ncc(F)cc34)ncc2F)C1)N1CCOCC1` has a pEC50 [1] of 8.40, an AUC [6] of 180000 ng·h/mL and a Cmax [7] of 200 ng/mL. For the same compound, the pKd [2] was 6.40, the bioavailability [8] was 46% and the Cmax [9] was 18200 ng/mL. It also gave an EC90 [3] of 12 nM, a half-life [4] of 1.7 h and a clearance [5] of 22 mL/min/kg. It also gave an AUC [10] of 1100 ng·h/mL.

With `CC(=O)N[C@@H]1CCC[C@H](Nc2nc(-c3c[nH]c4ncc(Cl)cc34)ncc2F)C1` the pEC50 [1] was 7.44, the pKd [2] was 7.15 and the EC90 [3] was 25 nM.

Compound `Fc1cnc(-c2c[nH]c3ncc(Cl)cc23)nc1NC1CCCC1` has a pEC50 [1] of less than 4.70, a pKd [2] of 6.15 and an EC90 [3] greater than 10000 nM.

`NC(=O)[C@H]1CCCC[C@@H]1Nc1nc(-c2c[nH]c3ncc(Cl)cc23)ncc1F` (racemic) showed a pKd [2] of 7.52 and an EC90 [3] of 3130 nM.

In the case of `CC(O)C(=O)N[C@@H]1CCC[C@H](Nc2nc(-c3c[nH]c4ncc(Cl)cc34)ncc2F)C1` (stereo partly drawn), the pEC50 [1] was 7.07, the pKd [2] was 6.40 and the EC90 [3] was 240 nM.

Compound `Fc1cnc(-c2c[nH]c3ncc(Cl)cc23)nc1NC1CCCNC1` (stereo not drawn) has a pEC50 [1] of 5.73.

Compound `CC(=O)N[C@H]1CCCC[C@@H]1Nc1nc(-c2c[nH]c3ncc(Cl)cc23)ncc1F` has a pEC50 [1] of 7.36, a pKd [2] of 7.00 and an EC90 [3] of 1460 nM.

Work on `O=C(N[C@@H]1CCC[C@H](Nc2nc(-c3c[nH]c4ncc(Cl)cc34)ncc2F)C1)N1CCOCC1` yielded a pEC50 [1] of 8.70, a pKd [2] of 6.30 and an EC90 [3] of 5 nM. For the same compound, the clearance [5] was 59 mL/min/kg.

Compound `CN(C)c1cnc2[nH]cc(-c3ncc(F)c(N[C@H]4CCC[C@@H](NC(=O)N5CCOCC5)C4)n3)c2c1` has a pEC50 [1] of 5.90 and an EC90 [3] greater than 3000 nM.

Work on `Cn1cncc1C(=O)N[C@@H]1CCC[C@H](Nc2nc(-c3c[nH]c4ncc(Cl)cc34)ncc2F)C1` yielded a pEC50 [1] of 8.70, a pKd [2] of 7.70 and an EC90 [3] of 3 nM.

Compound `COCC(=O)N[C@@H]1CCC[C@H](Nc2nc(-c3c[nH]c4ncc(Cl)cc34)ncc2F)C1` has a pEC50 [1] of 7.36, a pKd [2] of 7.15 and an EC90 [3] of 20 nM.

Work on `CC(=O)c1cnc2[nH]cc(-c3ncc(F)c(N[C@H]4CCC[C@@H](NC(=O)N5CCOCC5)C4)n3)c2c1` yielded a pEC50 [1] of less than 5.00 and an EC90 [3] greater than 3000 nM.

`OC[C@H](O)CN1CCC[C@H](Nc2nc(-c3c[nH]c4ncc(Cl)cc34)ncc2F)C1` gave a pEC50 [1] of 6.57, an AUC [6] of 6500 ng·h/mL and a pKd [2] of 6.40. The Cmax [9] was 1200 ng/mL, the EC90 [3] was 360 nM and the half-life [4] was 2.3 h. For the same compound, the clearance [5] was 56 mL/min/kg.

Compound `NC(=O)CN1CCC[C@H](Nc2nc(-c3c[nH]c4ncc(Cl)cc34)ncc2F)C1` has a pEC50 [1] of 7.09, a pKd [2] of 7.10 and an EC90 [3] of 20 nM. It also gave a clearance [5] of 182 mL/min/kg.

Compound `O=C(O)[C@H]1[C@@H]2CC[C@@H](C2)[C@@H]1Nc1nc(-c2c[nH]c3ncc(Cl)cc23)ncc1F` (racemic) has a pEC50 [1] of 8.10, a pKd [2] greater than 8.70 and an EC90 [3] of 21 nM.

`C[C@H](Nc1nc(-c2c[nH]c3ncc(Cl)cc23)ncc1F)C(=O)N(C)C` showed a pEC50 [1] of 6.29, a pKd [2] of 7.00 and an EC90 [3] of 1130 nM.
